Measured values from ChEMBL document CHEMBL3792296, “Synthesis and antiproliferative activity of 9-benzylamino-6-chloro-2-methoxy-acridine derivatives as potent DNA-binding ligands and topoisomerase II inhibitors” (Eur J Med Chem, 2016).
Calls of active or inactive are those of the source. No cut-off for these calls is given here.

How the values were obtained:
[1] = tested on: A549; assay: Antiproliferative activity against human A549 cells after 48 hrs by MTT assay; assay type: functional, cell-based; conditions: A549, 48 h
Procedure, shortened: (§1)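 MTT assay: cells seeded at 4-8 × 10³ per well, incubated overnight at 37 °C in 5% CO₂, then given fresh medium with graded compound concentrations or equal DMSO for 48 h. MTT (5 mg/mL solution) added for a further 4 h, formazan dissolved in DMSO, absorbance read at 490 nm. Six cancer cell lines tested.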

[2] = biological target: DNA topoisomerase 2-alpha (Homo sapiens) (UniProt P11388); assay: Inhibition of human recombinant topoisomerase 2-alpha expressed in Escherichia coli assessed as reduction in enzyme-mediated relaxation of supercoiled pBR322 DNA at 100 uM after 10 to 15 mins by agarose gel electrophoresis
Procedure, shortened: (§2)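 Relaxation of 500 ng supercoiled pBR322 by 1 unit human Topo I or Topo IIα, with or without compound, in 20 µL reaction buffer at 37 °C for 10-15 min. Reactions stopped with loading buffer, run on 0.8% agarose in TAE at 80 V for 30 min. Gels stained with ethidium bromide 2.5 µg/mL and viewed under UV.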

[3] = tested on: CCRF-CEM; assay: Antiproliferative activity against human CCRF-CEM cells after 48 hrs by MTT assay; assay type: functional, cell-based; procedure, shortened: as §1
[4] = tested on: MCF7; assay: Antiproliferative activity against human MCF7 cells after 48 hrs by MTT assay; assay type: functional, cell-based; conditions: MCF7, 48 h; procedure, shortened: as §1
[5] = Antiproliferative activity against human HCT116 cells after 48 hrs by MTT assay; assay type: functional, cell-based; conditions: HCT-116, 48 h; procedure, shortened: as §1
[6] = tested on: Calf thymus DNA; assay: Binding affinity to calf thymus DNA after 5 mins by UV-vis spectrophotometry; assay type: nucleic-acid assay; conditions: Bos taurus
Procedure, shortened: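 ctDNA at 0-44 µM is added to compound at 10 µM final in Tris-HCl buffer (pH 7.4). UV-vis absorption spectra are recorded after 5 min standing. The binding constant K_b is taken from a plot of absorption data against DNA concentration.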

[7] = tested on: HeLa; assay: Antiproliferative activity against human HeLa cells after 48 hrs by MTT assay; assay type: functional, cell-based; procedure, shortened: as §1
[8] = biological target: DNA topoisomerase 2-alpha (Homo sapiens) (UniProt P11388); assay: Inhibition of human recombinant topoisomerase 2-alpha expressed in Escherichia coli assessed as reduction in enzyme-mediated relaxation of supercoiled pBR322 DNA at 10 to 50 uM after 10 to 15 mins by agarose gel electrophoresis; procedure, shortened: as §2
[9] = tested on: A549; assay: Induction of DNA damage in human A549 cells assessed as tail DNA at 10 uM after 24 hrs by propidium iodide staining based comet assay (reference value: 0.02%); assay type: cell-based
Procedure, shortened: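 Alkaline comet assay. About 10⁵ A549 cells per well incubated 12 h, then treated 24 h in serum-free medium against a DMSO control. Cells embedded in low-melting agarose, lysed 2 h, alkaline-unwound 0.5 h at 4 °C, electrophoresed at 300 mA for 25 min in the dark. Slides neutralized, PI-stained, 50 random cells scored for % tail DNA.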

[10] = biological target: T1, DNA topoisomerase 1 (Homo sapiens) (UniProt P11387); assay: Inhibition of human topoisomerase 1 assessed as reduction in enzyme-mediated relaxation of supercoiled pBR322 DNA at 50 to 100 uM after 10 to 15 mins by agarose gel electrophoresis; procedure, shortened: as §2
T1 sequence (whole entry): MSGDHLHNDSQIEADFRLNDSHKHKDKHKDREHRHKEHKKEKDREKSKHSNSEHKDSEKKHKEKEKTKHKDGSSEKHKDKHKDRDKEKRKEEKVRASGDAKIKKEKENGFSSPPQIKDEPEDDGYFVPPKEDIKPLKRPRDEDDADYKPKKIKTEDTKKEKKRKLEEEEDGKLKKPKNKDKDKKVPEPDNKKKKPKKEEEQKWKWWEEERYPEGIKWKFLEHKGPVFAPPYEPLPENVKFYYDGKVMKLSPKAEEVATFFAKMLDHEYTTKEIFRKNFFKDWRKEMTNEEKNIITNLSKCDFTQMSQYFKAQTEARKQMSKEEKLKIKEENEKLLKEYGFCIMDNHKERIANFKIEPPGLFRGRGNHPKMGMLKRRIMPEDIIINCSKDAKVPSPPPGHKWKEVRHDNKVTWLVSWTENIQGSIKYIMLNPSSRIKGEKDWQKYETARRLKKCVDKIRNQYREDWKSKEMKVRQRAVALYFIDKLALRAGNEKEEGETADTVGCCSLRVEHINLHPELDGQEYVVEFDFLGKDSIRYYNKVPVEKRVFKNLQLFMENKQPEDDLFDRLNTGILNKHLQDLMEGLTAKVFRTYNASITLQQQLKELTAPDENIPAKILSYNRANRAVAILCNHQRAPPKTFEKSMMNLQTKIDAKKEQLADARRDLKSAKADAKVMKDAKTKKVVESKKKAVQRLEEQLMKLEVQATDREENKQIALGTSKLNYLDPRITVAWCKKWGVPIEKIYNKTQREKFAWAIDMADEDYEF

Chain of DNA topoisomerase 2-alpha (Homo sapiens) (P11388 whole entry): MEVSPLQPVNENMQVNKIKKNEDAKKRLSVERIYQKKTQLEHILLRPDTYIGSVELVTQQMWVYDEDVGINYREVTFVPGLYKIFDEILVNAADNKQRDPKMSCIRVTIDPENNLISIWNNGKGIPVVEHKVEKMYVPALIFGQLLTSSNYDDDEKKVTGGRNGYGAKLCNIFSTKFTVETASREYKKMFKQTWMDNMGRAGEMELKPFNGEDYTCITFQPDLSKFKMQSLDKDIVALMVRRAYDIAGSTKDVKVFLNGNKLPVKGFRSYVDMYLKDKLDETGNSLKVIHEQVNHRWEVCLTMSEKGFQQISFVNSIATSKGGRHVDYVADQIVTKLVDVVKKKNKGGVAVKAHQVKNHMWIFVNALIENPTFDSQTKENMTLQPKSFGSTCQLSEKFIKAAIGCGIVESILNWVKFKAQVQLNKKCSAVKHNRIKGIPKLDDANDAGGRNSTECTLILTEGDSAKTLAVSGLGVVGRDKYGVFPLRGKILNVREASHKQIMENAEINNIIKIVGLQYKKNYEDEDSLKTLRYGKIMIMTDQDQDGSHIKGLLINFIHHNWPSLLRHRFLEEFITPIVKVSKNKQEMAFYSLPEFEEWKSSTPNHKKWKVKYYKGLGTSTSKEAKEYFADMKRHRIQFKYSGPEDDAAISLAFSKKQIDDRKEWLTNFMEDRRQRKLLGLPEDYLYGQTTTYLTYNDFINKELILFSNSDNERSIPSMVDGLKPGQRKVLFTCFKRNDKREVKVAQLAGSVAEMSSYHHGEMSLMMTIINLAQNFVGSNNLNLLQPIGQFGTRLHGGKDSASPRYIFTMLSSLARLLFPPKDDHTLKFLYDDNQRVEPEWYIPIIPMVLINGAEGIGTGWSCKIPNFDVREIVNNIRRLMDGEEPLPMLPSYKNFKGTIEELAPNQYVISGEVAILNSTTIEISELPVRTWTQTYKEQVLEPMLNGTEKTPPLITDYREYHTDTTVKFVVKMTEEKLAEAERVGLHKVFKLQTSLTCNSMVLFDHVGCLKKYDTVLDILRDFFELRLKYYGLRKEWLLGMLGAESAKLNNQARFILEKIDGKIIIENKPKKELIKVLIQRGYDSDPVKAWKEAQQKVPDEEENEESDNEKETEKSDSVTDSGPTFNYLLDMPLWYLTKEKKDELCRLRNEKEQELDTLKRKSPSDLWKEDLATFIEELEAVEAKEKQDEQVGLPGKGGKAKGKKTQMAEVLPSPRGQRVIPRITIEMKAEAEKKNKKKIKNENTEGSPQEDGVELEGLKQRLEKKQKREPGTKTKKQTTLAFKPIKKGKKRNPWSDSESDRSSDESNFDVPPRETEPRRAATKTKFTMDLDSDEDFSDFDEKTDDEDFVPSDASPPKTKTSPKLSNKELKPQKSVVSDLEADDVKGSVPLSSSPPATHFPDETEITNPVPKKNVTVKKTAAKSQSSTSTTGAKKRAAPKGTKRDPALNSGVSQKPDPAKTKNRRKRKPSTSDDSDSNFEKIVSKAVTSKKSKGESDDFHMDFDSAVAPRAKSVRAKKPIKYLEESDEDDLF

For `COc1ccc2nc3cc(Cl)ccc3c(NCc3ccc(C(F)(F)F)cc3)c2c1`, the IC50 [1] was 6.04 µM and the inhibition [2] was “Active”.
In the case of `COc1cc(NS(C)(=O)=O)ccc1Nc1c2ccccc2nc2ccccc12` [AMSACRINE], the IC50 [3] is reported as 0.18 µM, the IC50 [4] is reported as 26.8 µM and the IC50 [5] is reported as 0.93 µM. For the same molecule, the IC50 [1] was 5.96 µM, the Kb [6] was 1.36 ×10⁵ /M and the IC50 [7] was 0.34 µM.
In the case of `COc1ccc2nc3cc(Cl)ccc3c(NCc3ccc(OC(F)F)cc3)c2c1`, the IC50 [3] is reported as 6.87 µM, the IC50 [4] is reported as 9.95 µM and the IC50 [5] is reported as 1.16 µM. The IC50 [1] was 0.72 µM, the inhibition [8] was “Active” and the inhibition [2] was “Active”. The IC50 [7] was 4.41 µM.
In the case of `COc1cc([C@@H]2c3cc4c(cc3[C@@H](O[C@@H]3O[C@@H]5CO[C@@H](C)O[C@H]5[C@H](O)[C@H]3O)[C@H]3COC(=O)[C@H]23)OCO4)cc(OC)c1O` [ETOPOSIDE], the IC50 [3] is reported as 0.12 µM, the IC50 [5] is reported as 6.03 µM and the IC50 [1] is reported as 3.82 µM. The inhibition [8] was “Active”, the Activity [9] was 46.7% and the IC50 [7] was 41.2 µM.
For `COc1ccc2nc3cc(Cl)ccc3c(NCc3cc(OC)c(OC)c(OC)c3)c2c1`, the IC50 [1] was 2.18 µM and the inhibition [2] was “Active”.
For `COc1ccc2nc3cc(Cl)ccc3c(NCc3ccccc3C(F)(F)F)c2c1`, the IC50 [1] was 6.32 µM and the inhibition [2] was “Active”.
In the case of `COc1cc(CNc2c3ccc(Cl)cc3nc3ccc(OC)cc23)cc(OC)c1`, the IC50 [1] is reported as 9.2 µM and the inhibition [2] is reported as “Active”.
With `COc1ccc2nc3cc(Cl)ccc3c(NCc3cccc(F)c3)c2c1` the IC50 [1] was 4.19 µM and the inhibition [2] was “Active”.
With `COc1ccc2nc3cc(Cl)ccc3c(NCc3ccc(C(C)(C)C)cc3)c2c1` the IC50 [1] was 7.03 µM and the inhibition [2] was “Active”.
Molecule `COc1ccc2nc3cc(Cl)ccc3c(NCc3ccc4c(c3)OCO4)c2c1` has an IC50 [3] of 2 µM, an IC50 [4] of 10.3 µM and an IC50 [5] of 1.62 µM. The IC50 [1] was 0.65 µM, the inhibition [8] was “Active” and the inhibition [2] was “Active”. For the same molecule, the IC50 [7] was 7 µM.
With `COc1ccc2nc3cc(Cl)ccc3c(NCc3ccc(Cl)cc3)c2c1` the IC50 [1] was 4.2 µM and the inhibition [2] was “Active”.
For `COc1ccc2nc3cc(Cl)ccc3c(NCc3ccc(Br)cc3)c2c1`, the IC50 [1] was 3.26 µM and the inhibition [2] was “Active”.
In the case of `COc1ccc2nc3cc(Cl)ccc3c(NCc3ccc(F)c(F)c3)c2c1`, the IC50 [1] is reported as > 25 µM and the inhibition [2] is reported as “Active”.
For `COc1ccc2nc3cc(Cl)ccc3c(NCc3cccc(Cl)c3)c2c1`, the IC50 [1] was 4.64 µM and the inhibition [2] was “Active”.
`COc1ccc2nc3cc(Cl)ccc3c(NCc3cccc(C(F)(F)F)c3)c2c1` showed an IC50 [3] of 5.11 µM, an IC50 [4] of 10.5 µM and an IC50 [5] of 0.76 µM. The IC50 [1] was 0.16 µM, the inhibition [8] was “Active” and the inhibition [2] was “Active”. The IC50 [7] was 10.1 µM.
With `COc1ccc2nc3cc(Cl)ccc3c(NCc3ccc(F)cc3)c2c1` the inhibition [10] was “Active”, the IC50 [1] was 4.05 µM and the inhibition [2] was “Active”.
With `COc1cccc2c1C(=O)c1c(O)c3c(c(O)c1C2=O)C[C@@](O)(C(=O)CO)C[C@@H]3O[C@H]1C[C@H](N)[C@H](O)[C@H](C)O1` [DOXORUBICIN] the IC50 [3] was 0.052 µM, the IC50 [4] was 0.81 µM and the IC50 [1] was 0.09 µM. It also gave an IC50 [7] of 0.78 µM.
For `COc1ccc2nc3cc(Cl)ccc3c(NCc3cccc(C)c3)c2c1`, the IC50 [1] was 2.22 µM and the inhibition [2] was “Active”.
For `COc1ccc2nc3cc(Cl)ccc3c(NCc3ccccc3Br)c2c1`, the IC50 [1] was 3 µM and the inhibition [2] was “Active”.
`COc1ccc2nc3cc(Cl)ccc3c(NCc3ccc(OC)c(F)c3)c2c1` gave an IC50 [3] of 3.08 µM, an IC50 [4] of 7.6 µM and an IC50 [5] of 0.86 µM. The IC50 [1] was 0.95 µM, the inhibition [8] was “Active” and the inhibition [2] was “Active”. For the same molecule, the IC50 [7] was 4.08 µM.
In the case of `COc1ccc2nc3cc(Cl)ccc3c(NCc3ccc(OC)c(OC)c3)c2c1`, the inhibition [10] is reported as “Active”, the IC50 [1] is reported as 2.56 µM and the inhibition [2] is reported as “Active”.
In the case of `COc1ccc2nc3cc(Cl)ccc3c(NCc3ccc(C)cc3)c2c1`, the IC50 [1] is reported as 2.63 µM and the inhibition [2] is reported as “Active”.
With `COc1ccc2nc3cc(Cl)ccc3c(NCc3cc(F)c(OC)c(F)c3)c2c1` the IC50 [1] was 1.82 µM and the inhibition [2] was “Active”.
For `CCc1ccc(CNc2c3ccc(Cl)cc3nc3ccc(OC)cc23)cc1`, the inhibition [10] was “Active”, the IC50 [1] was 2.58 µM and the inhibition [2] was “Active”.
With `COc1ccc2nc3cc(Cl)ccc3c(NCc3ccccc3F)c2c1` the IC50 [1] was 2.82 µM and the inhibition [2] was “Active”.
